Test results as given in publication PMC7029794 (Cancer chemotherapy and pharmacology, 2019).
Read-outs that look alike come from different tables or passages of the source. Blank lines part the entries; values can stand above or below the compound they belong to.

Columns and labels:
[1] = CF1 mice, 5 minutes after injection, cited from earlier work
[2] = tested on: CDK-cyclin D1; conditions: read-out: IC50 for CDK-cyclin D1; no reference given; cited from earlier work
[3] = Cerebral microdialysis study in non-tumor bearing mice; assay type: in vivo, CD1 nude mice; conditions: 100 mg/kg oral
Summary of the method: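 After a single oral 100 mg/kg dose, brain ECF was microdialysed with Ringer's after at least 1 h probe equilibration. Plasma was sampled at 0.08, 1.5 and 7 h (some at 24 h). ECF was corrected by in vitro probe recovery at 1 μg/mL, 37°C, 0.5 μL/min. A one-compartment plus ECF compartment model was fitted in NONMEM with plasma parameters fixed.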

[4] = Cerebral microdialysis study in mice bearing SJ-DIPGx7; assay type: in vivo, CD1 nude mice; conditions: glioma mice, 100 mg/kg oral
Summary of the method: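 Female CD1 nude mice with cortical allografts of 1·10^6 SJ-DIPGx7 cells (n=16); a guide cannula was implanted stereotactically into the cortex. After a single oral 100 mg/kg dose, tumor ECF was microdialysed with Ringer's after at least 1 h probe equilibration, and plasma was sampled at 0.08, 1.5 and 7 h (some at 24 h). ECF values were corrected by per-probe in vitro recovery. Data were fitted in NONMEM with plasma parameters and V3 fixed.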

[5] = assay type: in vivo, CD1 nude mice
Summary of the method: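 Female CD1 nude mice (n=9) bearing cortical SJ-DIPGx7 allografts received a single oral 100 mg/kg dose (10 mg/ml in 0.5% methyl cellulose). Sampling used a population design with multiple samples per mouse up to 24 h: retro-orbital bleeds and terminal cardiac puncture, into heparin. Plasma was assayed by LC-MS/MS. A one-compartment model with an oral dosing compartment was fitted by nonlinear mixed-effects modelling (NONMEM).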

[6] = cited from earlier work
[7] = Ribociclib protein binding in mouse plasma; assay type: in vitro ADME; conditions: CD1, mouse
Summary of the method: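 The test compound was spiked into CD1 mouse plasma (sodium heparin) at final 500, 1000, 2500 and 5000 ng/ml. Spiked plasma was ultrafiltered through a 10 kDa cut-off device by centrifugation for 30 min at 3600 rpm, 37°C, and the filtrate was stored at −80°C. Fraction unbound was calculated as the filtrate concentration divided by the total plasma concentration.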

[8] = adults at the recommended dose; cited from earlier work
[9] = in vivo, po, 30 mg/kg, cited from earlier work
[10] = Full-plasma PK study, glioma mice, 100 mg/kg oral

SMILES: CC(=O)c1c(C)c2cnc(Nc3ccc(N4CCNCC4)cn3)nc2n(C2CCCC2)c1=O [palbociclib]
Kp,uu [1]: 0.01 ± 0.003 | Kp,brain ([1]; dose 0.5 μmole/kg): 0.13 ± 0.04

θCL23 Influx clearance from plasma to ECF compartment, Estimate (%RSE) [3]: 0.124 (26.8) L/hr/kg | θCL32 Efflux clearance from ECF to plasma compartment, Estimate (%RSE) [3]: 7.78 (8.81) L/hr/kg | AUC(0-t) ([3]; CD1 nude, mouse, brain ECF, po, 100 mg/kg, Brain/tumor ECF AUC0–24h, n=12, brain ECF): 736 ± 610 ng·h/mL | AUC(0-t) ([4]; CD1 nude, mouse, tumor ECF, po, 100 mg/kg, Brain/tumor ECF AUC0–24h, n=16, tumor ECF): 433 ± 451 ng·h/mL | θCL23 Influx clearance from plasma to ECF compartment, Estimate (%RSE) [4]: 0.000000838 (24) L/hr/kg | θCL32 Efflux clearance from ECF to plasma compartment, Estimate (%RSE) [4]: 0.0000808 (11.5) L/hr/kg | half-life ([5]; CD1 nude, mouse, plasma, po, 100 mg/kg): 4.67 ± 0.64 h | θCL Clearance, Estimate (%RSE) [5, 10]: 2.78 (1.8) L/hr/kg | θKa First-order absorption constant, Estimate (%RSE) [5, 10]: 2.75 (5.26) 1/hr | θVc Volume of central compartment, Estimate (%RSE) [5, 10]: 18.6 (3.87) L/kg | fraction unbound at 30 min [7]: 0.23
SMILES: CN(C)C(=O)c1cc2cnc(Nc3ccc(N4CCNCC4)cn3)nc2n1C1CCCC1 [ribociclib, Ribociclib]
IC50 [2]: 10 nM | fraction unbound ([6]; assumed value for phase I comparison): 0.30 | unbound AUC ([6]; phase I study, assuming a fraction unbound of 0.30): ~ 6000 ng/ml*hr

SMILES: CCN1CCN(Cc2ccc(Nc3ncc(F)c(-c4cc(F)c5nc(C)n(C(C)C)c5c4)n3)nc2)CC1 [abemaciclib]
plasma AUC [8]: 5520 ng·h/mL | Kp,brain ([9]; 24 h): 0.21 ± 0.04 | Kp,uu ([9]; 24 h): 0.03 ± 0.01 | plasma AUC [9]: 69,300 ng/ml*hr
